Key:
[1] = folding enthalpy; higher = less favourable; fluorescence melt of hairpins on a sequencing array, two-state fit; conditions: sodium 0.088 M
In short: (§1)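 Folding enthalpy and melting temperature come from bootstrapped two-state fits to Cy3 fluorescence of library hairpins carrying annealed Cy3 and quencher oligos on a sequenced MiSeq flow cell. Imaging was done in 50 mM Na-HEPES pH 8.0, 25 mM NaCl, stepping by 2.5 °C up to 60 °C, and signals were normalised to pre-quench Cy3 and to control constructs. Results of four replicates were combined by inverse variance, and fitted temperatures were raised by 9.35 °C to match UV melts.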

[2] = melting temperature; fluorescence melt of hairpins on a sequencing array, two-state fit, raised by 9.35 °C to match UV melts; conditions: sodium 0.088 M
In short: as §1

| Sequence | folding enthalpy [1] [kcal/mol] | Tm [2] [°C] |
| --- | --- | --- |
| GCCCATGGAAACATGGAC (.(((((....))))).) | -15.1 | 46.7 |
| GCCCCACGAAAGTGTGGC (((.(((....))).))) | -35.9 | 57.9 |
| GCCCCCGAAAGGGACGGC ((((((....)))..))) | -21 | 50.9 |
| GCCCCCGAAAGGGCGGGC ((((((....)))..))) | -17.9 | 63.7 |
| GCCCCCGAAAGGGGTGGC ((((((....)))..))) | -12.8 | 56.6 |
| GCCCCCGAAAGGGTCGGC ((((((....)))..))) | -17.1 | 50.4 |
| GCCCCCGAAAGGGTTGGC ((((((....)))..))) | -18 | 52.6 |
| GCCCCGCGAAAGCAGAGC ((.(.((....)).).)) | -11.5 | 32.8 |
| GCCCCGCGAAAGCATGGC (((..((....))..))) | -17.4 | 45.4 |
| GCCCCGCGAAAGCCAGGC (((..((....))..))) | -20.8 | 44.8 |
| GCCCCGCGAAAGCCGGGC ((((.((....)).)))) | -18.3 | 66.4 |
| GCCCCGCGAAAGCGGAGC ((.((((....)))).)) | -22 | 68.1 |
| GCCCCGCGAAAGCTGTGC ((.(.((....)).).)) | -12.1 | 30.4 |
| GCCCCGGCGAAAGCCGGC (((..(((....)))))) | -2.7 | 39.8 |
| GCCCCGGGAAACCAGGGC ((((.((....)).)))) | -33 | 55.5 |
| GCCCGATCGAAAGATGGC (((..(((....)))))) | -23.6 | 40.2 |
| GCCCGCCGAAAGGCAGGC (((.(((....))).))) | -20.8 | 69 |
| GCCCGCCGAAAGGCCGGC (((.(((....))).))) | -19.4 | 64.8 |
| GCCCGCCGAAAGGCTGGC (((.(((....))).))) | -36.2 | 65.1 |
| GCCCGCGAAAGCGTCGGC ((((((....)))..))) | -17.9 | 56.5 |
| GCCCGCGAAAGCGTGGGC ((((((....)))..))) | -24.9 | 68.6 |
| GCCCGCGGAAACGCGAGC ((.((((....)))).)) | -17.3 | 62.2 |
| GCCCGGCGAAAGCAAGGC (((..((....))..))) | -18.6 | 59 |

| Sequence | folding enthalpy [1] [kcal/mol] | Tm [2] [°C] |
| --- | --- | --- |
| GCCCGGCGAAAGCAGCGC ((.(.((....)).).)) | -16.4 | 46.5 |
| GCCCGGCGAAAGCCATGC ((..(((....)))..)) | -8.55 | 28.8 |
| GCCCGGCGAAAGCCTAGC ((..(((....)))..)) | -13.8 | 27.2 |
| GCCCGGCGAAAGCGAGGC (((..((....))..))) | -16.6 | 58.9 |
| GCCCGGCGAAAGCTGAGC ((.(.((....)).).)) | -18.3 | 48.7 |
| GCCCGGGGAAACCCAGGC (((.(((....))).))) | -32.6 | 52.8 |
| GCCCGTCGAAAGACCGGC (((.(((....))).))) | -38.4 | 52.6 |
| GCCCGTCGAAAGACTGGC (((.(((....))).))) | -48.7 | 55.4 |
| GCCCGTGGAAACACGAGC ((.((((....)))).)) | -24 | 50.8 |
| GCCCTACCGAAAGGTGGC (((..(((....)))))) | -20.8 | 49 |
| GCCCTAGGAAACCAAGGC (((.(.(....).).))) | -12 | 28.2 |
| GCCCTCGAAAGAGAGGC ((((((....))).))) | -31.1 | 58.2 |
| GCCCTCGAAAGAGCGGGC ((((((....)))..))) | -29.2 | 50.1 |
| GCCCTCGAAAGAGGCGGC ((((((....)))..))) | -19.1 | 56 |
| GCCCTCGAAAGAGGGGGC ((((((....)))..))) | -15.1 | 68.4 |
| GCCCTCGAAAGAGTGGC ((((((....))).))) | -31.9 | 58.5 |
| GCCCTGCGAAAGCACTGC ((..(((....)))..)) | -6.98 | 24.6 |
| GCCCTGCGAAAGCAGGC (((.(((....)))))) | -8.08 | 65.1 |
| GCCCTGCGAAAGCCGAGC ((.(.((....)).).)) | -11 | 34.5 |
| GCCCTGCGAAAGCCGTGC ((.(.((....)).).)) | -11.6 | 31.7 |
| GCCCTGCGAAAGCCTGGC (((..((....))..))) | -16.2 | 45.5 |
| GCCCTGCGAAAGCGGCGC ((.(.((....)).).)) | -15 | 62 |
| GCCCTGCGAAAGCTTGGC (((..((....))..))) | -23 | 50.6 |

Reference: the array DNA melting data of Ke et al. (doi:10.1101/2024.01.08.574731)
